Bioassay records: PubChem, several laboratories
Hits are enriched below; roughly 2.8% of the tested compounds scored in any of these assays.
EP2 modulator – EP2 receptor (human) modulation | 0.83% of 260,000 active | EP2-expressing cells, cAMP HTRF FRET, PGE2 co-stimulation | induction, % at 25 µM | P43116 | AID 940;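 active = compounds whose cAMP rise, as percent of the full-agonist control response, exceeds 60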;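 note: rat C6 glioma line stably carrying human EP2 under a CMV promoter; the protocol text gives 20 µM as final concentration; 100% = response of wells given 1 µM PGE2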
Target sequence (P43116 whole entry, looked up): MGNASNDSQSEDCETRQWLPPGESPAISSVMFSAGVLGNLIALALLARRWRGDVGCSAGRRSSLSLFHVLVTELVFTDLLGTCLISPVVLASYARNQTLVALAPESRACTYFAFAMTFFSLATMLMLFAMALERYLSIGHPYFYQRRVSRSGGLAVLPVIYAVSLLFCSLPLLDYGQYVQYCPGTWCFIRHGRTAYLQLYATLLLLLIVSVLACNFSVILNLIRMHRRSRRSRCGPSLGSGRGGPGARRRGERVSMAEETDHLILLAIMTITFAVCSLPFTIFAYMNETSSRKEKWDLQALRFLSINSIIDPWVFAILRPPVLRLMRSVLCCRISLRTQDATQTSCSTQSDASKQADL
NPY-Y2 PAM-ag – potentiates or activates human NPY-Y2 receptor; P49146; cells expressing NPY-Y2, potentiator/agonist read-out; activation, % at 3.6 µM; 0.45% of 220,000 active; in the data active = activation above about 27%;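 note: cells stimulated with NPY near EC25 plus isoproterenol at EC100; 0% = vehicle plus submaximal agonist and 100% = vehicle plus saturating agonist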
PGE2 EP2 inh – blocks the human prostaglandin E2 receptor EP2; P43116; C6 glioma cells expressing human EP2, cAMP TR-FRET; cells stimulated with saturating PGE2; inhibition, % at 25 µM; 0.52% of 260,000 active; AID 1422;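 active = percent inhibition above 40 after rounding to a whole number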;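 note: rat C6 glioma host cells with rolipram phosphodiesterase inhibitor present; the protocol text gives 20 µM as final concentration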
NPY-Y1 antag – antagonists of human neuropeptide Y receptor Y1; P25929; inhibition, % at 3.6 µM; 1% of 200,000 active; HEK293-CNG Y1 cells, membrane potential fluorescence; NPY at EC95, then isoproterenol;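 active = inhibition above the campaign mean inhibition of all tested compounds plus 3 SD, cut at about 20% in these data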;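 note: 0% = DMSO wells given NPY plus isoproterenol and 100% = isoproterenol alone without NPY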
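Material: HEK293 Y1/CNG channel cell line | Also added: NPY (25 nM), isoproterenol (1 µM), Ro 20-1724 (25 µM) | Compound: One concentration, 3.6 µM, in 0.4% DMSO | Schedule: 3 h dye uptake, 1 h room-temperature compound, 45 min post-isoproterenol | Signal: Membrane-potential fluorescent dye readout | Read-out: % inhibition of NPY effect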
NPY-Y1 PAM-ag – human NPY-Y1 potentiation or agonism, primary screen; P25929; activation, % at 3.6 µM; 0.37% of 220,000 active; NPY-Y1 expressing cells, potentiator/agonist activation; AID 1304; in the data active = activation above about 33%, passing the limit was not always enough;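 note: cells stimulated with NPY at EC10 then isoproterenol at EC100; 0% = low agonist plus stimulus and 100% = saturating agonist plus stimulus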
NPY Y2 blocker – NPY-Y2 (human) receptor antagonism. P49146. NPY-Y2 expressing cells, antagonist mode. inhibition, % at 2.7 µM. 0.99% of 140,000 active. AID 793; in the data active = inhibition above about 17%;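 note: 0% = vehicle with agonist challenge and 100% = reference antagonist with challenge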
EP2 cAMP induct – human EP2 receptor cAMP induction, negative in counter-screens. shares compounds with EP2 modulator. C6 glioma EP2 cells, cAMP HTRF induction; plus low (about EC15) PGE2 agonist. calls only at 20 µM (by protocol). 47% of 1,300 active;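 active = cAMP induction above 50% in the main assay while under 30% in all four parallel counter assays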;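 note: rat C6 glioma cells stably expressing human EP2 receptor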
The depositor's hits bear a star; i = inactive; . = not tested or not shown; + = active, no number.

SMILES	EP2 modulator	NPY-Y2 PAM-ag	PGE2 EP2 inh	NPY-Y1 antag	NPY-Y1 PAM-ag	NPY Y2 blocker	EP2 cAMP induct
Cc1nc2ccccc2nc1SCC(=O)N1CCC(C)CC1	65*	-26	16	4	-2	12	i
CCOC(=O)c1c(C)nc2ccccc2c1-c1ccccc1	85*	-3	5	7	13	10	+
COc1ccccc1Nc1cc(C)nc2c(C)ccc([N+](=O)[O-])c12	80*	-13	4	5	-28	2	+
CN1CCN(S(=O)(=O)c2cccc(C(=O)N(c3ccccn3)C3CCCCC3)c2)CC1	-2	-7	11	-3	16	0	.
O=C(Cc1c(F)cccc1Cl)Nc1ccccc1N1CCCCC1	75*	7	5	5	2	.	+
O=c1[nH]c(N2CCCCC2)nc2c1CCN(Cc1cccc3nccnc13)C2	-28	.	.	.	.	.	.
COc1ccc(Cn2cnc3c(N)c(C)c(C)cc32)cc1	2	13	6	6	1	.	.
FC(F)(F)c1nc(-c2cccnc2)ncc1-c1nnnn1-c1ccccc1	-2	-6	6	1	-23	5	.
COc1cccc(NC(=O)CSc2nc3ccccc3n2CC(=O)N2CCCC2)c1	-7	.	10	.	.	.	.
C[N+](C)(CCCN1c2ccccc2Sc2ccc(Cl)cc21)CC(N)=O	0	.	16	.	.	.	.
CC(C)(C)CC(C)(C)NCC(O)COc1c(F)cc(Br)cc1F (centres undefined)	-11	6	9	7	-21	5	.
CCOc1ccc(OCC)c(NC(=O)CN2CCN(c3cc(C)ccc3C)CC2)c1	78*	-13	11	0	-20	-1	+
C=CCn1c(N2CCC(Cc3ccccc3)CC2)nc2c1c(=O)[nH]c(=O)n2C	-47	.	7	.	.	.	.
COC(=O)c1c(NC(=O)c2ccc(Cl)cc2)sc(C(=O)Nc2cccc(OC)c2)c1C	1	.	8	.	.	.	.
COc1ccccc1C1OC2=C(Nc3ccc([N+](=O)[O-])cc3N2)C1=O (centres undefined)	-17	2	2	.	13	.	.
CCn1ncc(C(=O)NCCc2nc(-c3cccnc3)n[nH]2)c1C	4	.	.	.	.	.	.
COc1cccc(/C(O)=C2/C(=O)C(=O)N(Cc3ccco3)C2c2ccc(O)c(OC)c2)c1 (centres undefined)	1	.	10	.	.	.	.
CCOc1ccccc1Cn1c(=O)sc2ccccc21	83*	-3	4	5	3	.	+
CCOC(=O)c1sc(NC(=O)C(CC)OC(=O)C(CC(C)C)NC(=O)c2ccccc2)nc1C (centres undefined)	67*	-8	18	-7	-17	2	i
CCCC(=O)Nc1ccccc1Sc1ncnc2scc(-c3ccccc3)c12	68*	-8	6	14	7	6	i
Cc1ccc(-n2c(=S)[nH]c3c(oc4ccccc43)c2=O)cc1	74*	4	14	2	5	2	i
COc1ccccc1CNC(=O)C1(c2ccc(Cl)cc2)CC1	69*	-25	8	10	-17	9	i
O=C(COC(=O)c1cc(-c2ccccc2)nc2ccccc12)Nc1ccc2c(c1)OCO2	-9	-11	8	0	-4	1	.
NC(=O)CSc1nnc(-c2cccc(S(=O)(=O)N3CCOCC3)c2)n1C1CCCCCC1	81*	4	11	-3	10	5	i
O=C(Nc1ccccc1Oc1ccccc1)c1cnccn1	71*	4	4	5	-15	1	+
SMILES	EP2 modulator	NPY-Y2 PAM-ag	PGE2 EP2 inh	NPY-Y1 antag	NPY-Y1 PAM-ag	NPY Y2 blocker	EP2 cAMP induct
C/C(=N\NC(=S)NCc1ccccc1)c1ccc2ccccc2c1	-24	-11	8	7	-27	7	.
CC[C@@H](Cn1ncc2ccccc2c1=O)NC(=O)c1cnccn1	-2	.	7	.	.	.	.
COC(=O)Cn1cc(CN2CCc3c(nc(C)[nH]c3=O)C2)c2ccccc21	-53	.	2	.	.	.	.
C[C@@H](NCCc1ccc(O)cc1)[C@@H](O)c1ccc(O)cc1	17	.	9	.	.	.	.
Oc1ccccc1-c1nc(N2CCCC2)c2ccccc2n1	75*	-11	8	7	3	3	i
CCn1c(=NC(=O)c2ccc(S(=O)(=O)N3CCOCC3)cc2)sc2cccc(OC)c21	68*	-10	15	5	-13	3	i
CNC(=O)C1C2C(=O)N(C3CC3)C(C(=O)NC3CCCCC3)C23C=CC1(C)O3 (centres undefined)	7	.	10	.	.	.	.
Nc1ccccc1NC(=O)CN1CCOCC1	4	.	15	.	.	.	.
CCOC(=O)c1c(NC(=O)c2ccoc2C)sc(C)c1C	77*	-9	17	4	-30	6	i
CCOC(=O)C1=NN(c2cccc(C)c2)C2(S1)SC(C(C)=O)=C(C)N2c1ccccc1 (centres undefined)	78*	-11	2	29*	-30	32*	+
CCc1ccc(NC(=S)N(Cc2ccccc2)Cc2ccccn2)cc1	70*	-4	18	1	0	.	i
CCc1ccc2[nH]c(=O)c(CN(CC3CCCO3)C(=O)Nc3ccc(F)cc3)cc2c1 (centres undefined)	-34	.	19	.	.	.	.
COc1ccc(C2C(C#N)=C(N)Oc3n[nH]c(-c4cc(OC)ccc4OC)c32)c(OC)c1 (centres undefined)	24	.	3	.	.	.	.
O=C(O)CCCNC1CCS(=O)(=O)C1 (centres undefined)	-6	.	19	.	.	.	.
Cc1cc2cc(CN(C3CCCC3)S(=O)(=O)c3ccccc3Cl)c(=O)[nH]c2cc1C	-4	.	8	.	.	.	.
COc1cc(-c2noc(-c3cccc(Cl)c3)n2)cc(OC)c1OC	55	10	2	-5	-8	2	+
CCOC(=O)Cc1[nH]nc2c1C(c1c[nH]c3ccccc13)C(C#N)=C(N)O2 (centres undefined)	-94	.	5	.	.	.	.
O=C(CSc1nc2c(c(C(F)(F)F)n1)CCc1ccccc1-2)Nc1c(Cl)cccc1Cl	-69	.	7	.	.	.	.
CC(C)NC(=S)N/N=C1\CCCCC1C1CCCCC1 (centres undefined)	81*	10	0	-5	10	6	+
O=C(CO/N=C/c1ccccc1)N1c2ccccc2Oc2ccccc21	66*	-16	12	-1	-29	9	i
CCc1ncc(C(O)c2ccc(C(C)C)cc2)n1C (centres undefined)	-75	.	18	.	.	.	.
C(=N\N1CCN(C2c3ccccc3-c3ccccc32)CC1)/c1cccnc1	74*	-16	15	7	-22	6	i
Clc1ccc2nc(-c3ccncc3)cc(-c3ccccc3)c2c1	55	0	4	3	20	6	.
